≈ marks a conversion by molar mass, not a printed value. Calls of active or inactive are those of the source. The calls are words filed in the database; no cut-off is given here. Peptide text beside a SMILES is read from it. * marks the point of attachment. Cbz = O=C(OCc1ccccc1)*
Experiments:
Plasma [1] = test: Half life in mouse plasma after 60 mins; type: ADME, cell-free; details: 1 h
[2] = molecular target: Survival motor neuron protein (Homo sapiens) (UniProt Q16637); test: Stabilization of human SMN protein expressed in HEK293 cells expressing SMN2 promoter after 24 hrs by luciferase reporter gene assay relative to control; type: cell-based
Procedure, shortened: (§1)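 SMN2-luc reporter cells seeded at 25,000/well overnight, then treated 24 h with six doses (3-fold serial dilutions, top final 10 or 30 μM), 0.1% DMSO. Firefly and Renilla luciferase read by dual-luciferase assay, normalized to DMSO as percent; EC50 and maximal activation from curves. Mean ± SEM, ≥3 trials.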

Liver [3] = test: (§2) Half life in mouse liver microsomes; type: ADME, microsome; details: microsomes
Procedure, shortened: (§3)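 Compound stability in mouse and human liver microsomes, expressed as half-life in min.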

[4] = Aqueous solubility of the compound at pH 7.4; type: physicochemical; details: aqueous solution
Procedure, shortened: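 Kinetic solubility measured in aqueous medium at pH 7.4.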

[5] = molecular target: Survival motor neuron protein (Homo sapiens) (UniProt Q16637); test: Stabilization of SMN protein in 3813T fibroblasts derived from human SMA patient assessed as increase in SMN protein level after 48 hrs by SDS-PAGE and immunoblot
Procedure, shortened: (§4)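 hTERT-immortalized SMA patient 3813T fibroblasts seeded at 6000/well, next day dosed for 48 h at indicated concentrations, 0.1% DMSO. Lysed in boiling buffer (150 mM NaCl, 10 mM Tris pH 8.0, 2% SDS), run on 10% SDS-PAGE, SMN immunoblotted, normalized to tubulin or actin as fold over DMSO; one-way ANOVA with Dunnett.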

[6] = molecular target: Survival motor neuron protein (Homo sapiens) (UniProt Q16637); test: Stabilization of SMN protein in 3813T fibroblasts derived from human SMA patient assessed as increase in SMN protein level at 2 uM after 48 hrs by SDS-PAGE and immunoblot; procedure, shortened: as §4
Plasma [7] = test: Cmax in mouse plasma at 20 mg/kg, ip after 30 mins; type: ADME, organism-based; design: dose 20 mg/kg, route intraperitoneal; details: in vivo, 0.5 h, BLD = below limit of detection
Brain = test: Cmax in mouse brain at 20 mg/kg, ip after 30 mins; type: ADME, organism-based; design: dose 20 mg/kg, route intraperitoneal; details: in vivo, 0.5 h, BLD = below limit of detection
[8] = Cmax in mouse plasma at 20 mg/kg, ip; type: ADME, organism-based; design: dose 20 mg/kg, route intraperitoneal; details: plasma
[9] = Cmax in mouse brain at 20 mg/kg, ip; type: ADME, organism-based; design: dose 20 mg/kg, route intraperitoneal
Liver [10] = test: Half life in human liver microsomes; type: ADME, microsome; procedure, shortened: as §3
[11] = molecular target: Survival motor neuron protein (Homo sapiens) (UniProt Q16637); test: Stabilization of SMN protein in 3813T fibroblasts derived from human SMA patient assessed as increase in SMN protein level after 48 hrs by SDS-PAGE and immunoblot
[12] = molecular target: Survival motor neuron protein (Homo sapiens) (UniProt Q16637); test: Stabilization of SMN protein in 3813T fibroblasts derived from human SMA patient assessed as increase in SMN protein level at 2 uM after 48 hrs by SDS-PAGE and immunoblot
HEK293 [13] = test: Effect on cycloheximide-induced reduction in basal level of polyubiquitinated protein level in HEK293 cells at 1 uM pretreated for 2 hrs followed by cycloheximide addition measured after 6 hrs by SDS-PAGE analysis; type: functional, cell-based; details: Homo sapiens
Procedure, shortened: (§5)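 HEK293 cells pretreated 2 h with test compound or MG-132 (1 and 10 μM), then DMSO or cycloheximide (10 μM) added and incubated a further 6 h; final DMSO 0.2%. Lysates run on 4–15% gradient SDS-PAGE; anti-ubiquitin blot for polyubiquitinated proteins, tubulin as loading control.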

Homo sapiens [14] = species on record: Homo sapiens; test: Inhibition of proteasome in HEK293 cells assessed as increase in polyubiquitinated protein level at 1 and 10 uM incubated for 2 hrs by SDS-PAGE analysis; type: cell-based; procedure, shortened: as §5
Homo sapiens [15] = species on record: Homo sapiens; test: Inhibition of proteasome in HEK293 cells assessed as stabilization of SMN protein by measuring increase in SMN protein half life at 10 uM by pulse-chase experiment; type: cell-based
[16] = molecular target: Survival motor neuron protein (Homo sapiens) (UniProt Q16637); test: Stabilization of human luc fused SMN protein expressed in HEK293 cells at 10 uM after 24 hrs in presence of 10 uM cycloheximide by luciferase reporter gene assay; type: cell-based
Procedure, shortened: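 SMN2-luciferase reporter cells were maintained in high-glucose DMEM with 10% FBS, Pen/Strep and hygromycin at 37 °C. They were treated at the same time with cycloheximide (10 μM), to block protein synthesis, and with compound or DMSO. Cells were lysed at set time points, and SMN2-luc (firefly) and Renilla-luc activities were read by dual-luciferase assay.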

Renilla = test: Effect on renilla recombinant luciferase protein expressed in HEK293 cells at 10 uM after 24 hrs in presence of 10 uM cycloheximide by renilla luciferase reporter gene assay; type: cell-based
Procedure, shortened: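 SMN2-luc reporter cells given cycloheximide (10 μM) together with compound (10 μM) or DMSO. Lysed at set time points; SMN-luc and Renilla-luc activities measured.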

HEK293 [17] = test: Inhibition of autophagy in HEK293 cells assessed as increase in p62 level at 10 uM after 8 hrs by immunoblot analysis; details: Homo sapiens
HEK293 [18] = test: Inhibition of autophagy in HEK293 cells assessed as increase in LC3-2 level at 10 uM after 8 hrs by immunoblot analysis; details: Homo sapiens
[19] = molecular target: Survival motor neuron protein (Homo sapiens) (UniProt Q16637); test: Stabilization of SMN protein in HEK293 cells assessed as increase in SMN protein half life at 10 uM by pulse-chase experiment; type: cell-based
[20] = Stabilization of human […] expressed in HEK293 cells expressing SMN2 promoter after 24 hrs by luciferase reporter gene assay; type: cell-based; details: HEK293, 24 h; procedure, shortened: as §1
HEK293 [21] = test: Stabilization of human […] expressed in HEK293 cells expressing SMN2 promoter after 24 hrs by luciferase reporter gene assay relative to control; type: cell-based; details: in the assay text read “SMN protein” for “SMN mRNA”; procedure, shortened: as §1
[22] = as §2; type: ADME, microsome; details: liver microsomes; procedure, shortened: as §3
HEK293 [23] = test: Effect on human luciferase-tagged SMN mRNA expressed in HEK293 cells assessed as SMN exon 7 included transcript at 10 uM after 24 hrs by qRT-PCR relative to GAPDH mRNA expression; type: cell-based
Procedure, shortened: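 SMN2-luciferase reporter cells treated with compound; total RNA isolated with Trizol, DNase I treated and reverse transcribed. SYBR Green qPCR for SMN exon 7-included and full-length transcripts, with GAPDH as reference.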

Chain of Survival motor neuron protein (Homo sapiens) (Q16637 whole entry, the tested form may be a part): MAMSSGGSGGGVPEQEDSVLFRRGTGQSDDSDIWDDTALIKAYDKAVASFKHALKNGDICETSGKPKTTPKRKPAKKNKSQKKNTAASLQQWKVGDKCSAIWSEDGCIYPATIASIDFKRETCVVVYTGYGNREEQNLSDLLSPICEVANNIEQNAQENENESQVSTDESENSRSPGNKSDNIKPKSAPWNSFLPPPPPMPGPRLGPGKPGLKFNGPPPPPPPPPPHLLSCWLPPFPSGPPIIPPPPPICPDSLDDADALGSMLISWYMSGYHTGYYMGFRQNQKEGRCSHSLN

## CC(C)c1cc(C(=O)Nc2ccccc2F)no1
Plasma [1]
  t1/2: 9 min
[2]
  Activity: 175%

## Cc1c(C(=O)Nc2ccc(F)c(Cl)c2)noc1C(C)C
Plasma [1]
  t1/2: 76 min
[2]
  Activity: 182%
Liver [3]
  t1/2: < 5 min

## CC(C)c1cc(C(=O)Nc2nc3ccccc3s2)no1
[2]
  Activity: 124%

## CC(C)c1cc(C(=O)Nc2nc3ccccc3n2C)no1
[2]
  Activity: 219%

## CC(C)c1cc(C(=O)Nc2ccccc2Cl)no1
[2]
  Activity: 114%

## CC(C)c1cc(C(=O)Nc2ccccn2)no1
Plasma [1]
  t1/2: < 5 min
[2]
  Activity: 195%
[4]
  solubility kinetic: 77 µM (≈ 17.8 µg/mL)
Liver [3]
  t1/2: > 120 min
[5]
  Activity: Dose-dependent effect
[6]
  fold change (FC): 2
Plasma [7]
  Cmax: Bld
Brain
  Cmax: Bld
[8]
  Cmax: 2 to 3 ng/mL
[9]
  Cmax: 5 to 6 ng/mL
Liver [10]
  t1/2: > 120 min
[11]
  Activity: Dose-dependent effect
[12]
  fold change (FC): 2

## CC(C)c1cc(C(=O)Nc2ccc(Cl)cc2)no1
[2]
  Activity: 168%

## CC(C)c1cc(CNc2ccc(F)c(Cl)c2)no1
[2]
  Activity: 137%

## O=C(Nc1ccc(F)c(Cl)c1)c1ccon1
[2]
  Activity: inactive

## CC(C)c1cc(C(=O)Nc2nccs2)no1
[2]
  Activity: 166%

## CCc1cc(C(=O)Nc2ccc(F)c(Cl)c2)no1
[2]
  Activity: 165%

## CC(C)C[C@@H](C=O)NC(=O)[C@H](CC(C)C)NC(=O)[C@H](CC(C)C)NC(=O)OCc1ccccc1 (Cbz-Leu-Leu-Leu-aldehyde)
HEK293 [13]
  Activity: Active
Homo sapiens [14]
  inhibition: Active
Homo sapiens [15]
  inhibition: Active

## O=C(Nc1ccc(F)c(Cl)c1)c1cc(-c2ccccc2)on1
[2]
  Activity: inactive

## CC(C)c1cc(C(=O)Oc2ccc(F)c(Cl)c2)no1
[2]
  Activity: inactive

## CC(C)c1cc(C(=O)N2CCc3ccccc32)no1
Plasma [1]
  t1/2: < 5 min
[2]
  Activity: 164%

## Cc1ccc(NC(=O)c2cc(C(C)C)on2)cc1
[2]
  Activity: 200%

## COc1cccc(NC(=O)c2cc(C(C)C)on2)c1
[2]
  Activity: 147%

## O=C(Nc1ncc(C2CCC2)s1)c1ccc(F)c(Cl)c1
Liver [3]
  t1/2: < 5 min

## CC(C)c1cc(C(=O)Nc2cccc(F)c2)no1
[2]
  Activity: 180%
[4]
  solubility kinetic: 49 µM (≈ 12.2 µg/mL)
Liver [3]
  t1/2: < 5 min

## CC(C)c1cc(C(=O)Nc2ncco2)no1
[2]
  Activity: inactive

## O=C(Nc1ccc(F)c(Cl)c1)c1cc(C2CCCCC2)on1
[2]
  Activity: inactive

## Cc1ccccc1NC(=O)c1cc(C(C)C)on1
[2]
  Activity: 125%

## O=C(CCCCCCC(=O)Nc1ccccc1)NO
[16]
  Activity: Active
Renilla
  Activity: Active

## CC(C)c1cc(NC(=O)c2ccc(F)c(Cl)c2)on1
[2]
  Activity: 137%

## CC(C)Cc1cc(C(=O)Nc2ccc(F)c(Cl)c2)no1
[2]
  Activity: 180%

## CCN(CC)CCCC(C)Nc1ccnc2cc(Cl)ccc12 (stereo unspecified)
HEK293 [17]
  Activity: Active
HEK293 [18]
  Activity: Active

## COc1ccccc1NC(=O)c1cc(C(C)C)on1
[2]
  Activity: 80%

## O=C(Nc1ccc(F)c(Cl)c1)c1cc(Cc2ccccc2)on1
[2]
  Activity: 116%

## CC(C)c1cc(C(=O)Nc2ccc(F)cc2)no1
[2]
  Activity: 182%

## CC(C)c1cc(C(=O)N(C)c2ccc(F)c(Cl)c2)no1
Plasma [1]
  t1/2: 5 min
[2]
  Activity: inactive

## COc1cc2c(c(OC)c1OC)C(c1cc(Br)ccc1F)CC(=O)N2 (stereo unspecified)
[19]
  Activity: inactive
[16]
  Activity: Active
Renilla
  Activity: Active
[20]
  EC50: 8.3 µM
HEK293 [21]
  Activity: 186%

## CC(C)c1cc(C(=O)Nc2ccc(F)c(Cl)c2)no1
Plasma [1]
  t1/2: 13 min
[2]
  Activity: 242%
[4]
  solubility kinetic: 6 µM (≈ 1.7 µg/mL)
[22]
  half-life: ≤ 5 min
[19]
  Activity: Active
HEK293 [23]
  Activity: inactive
[16]
  Activity: Active
Renilla
  Activity: inactive

## Cc1cc(C(=O)Nc2ccc(F)c(Cl)c2)no1
[2]
  Activity: inactive

## CC(C)c1cc(C(=S)Nc2ccc(F)c(Cl)c2)no1
[2]
  Activity: 120%

## CC(C)c1nc(NC(=O)c2ccc(F)c(Cl)c2)cs1
[2]
  Activity: 131%

## CC(C)(C)c1cc(C(=O)Nc2ccc(F)c(Cl)c2)no1
[2]
  Activity: 140%

## CC(C)c1cc(C(=O)NC2Cc3ccccc3C2)no1
[2]
  Activity: inactive

## Cc1cccc(NC(=O)c2cc(C(C)C)on2)c1
[2]
  Activity: 150%

## CC(C)c1cc(C(=O)Nc2ccccc2)no1
Plasma [1]
  t1/2: 8 min
[2]
  Activity: 190%
[4]
  solubility kinetic: 59 µM (≈ 13.6 µg/mL)
Liver [3]
  t1/2: < 5 min

## CC(C)c1cc(C(=O)Nc2nc3ccccc3[nH]2)no1
[2]
  Activity: 211%
[4]
  solubility kinetic: 12 µM (≈ 3.24 µg/mL)
Liver [3]
  t1/2: < 5 min

## CC(C)c1cc(C(=O)Nc2cccnc2)no1
[2]
  Activity: 94%

## CC(C)c1cc(NC(=O)Nc2ccc(F)c(Cl)c2)no1
[2]
  Activity: inactive

## CC(C)c1cc(NC(=O)c2ccc(F)c(Cl)c2)no1
Plasma [1]
  t1/2: 183 min
[2]
  Activity: 188%

## CC(C)c1cc(C(=O)Nc2ccncc2)no1
[2]
  Activity: inactive

## CC(C)c1cc(C(=O)Nc2cccc(Cl)c2)no1
[2]
  Activity: 160%

## O=C(Nc1ccc(F)c(Cl)c1)c1cc(C2CCCC2)on1
[2]
  Activity: inactive
